Active and inactive are the calls of the source. The rule behind the calls is not given here.
Tests used:
Assay type in all cases: functional
Mus musculus [1] = species: Mus musculus; test: Mitogenic activity is evaluated in vitro against splenocyte culture from C58 mice; mitogenic
In short: (§1)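 Washed splenocytes from C58 mice were plated at 6 x 10^5 viable lymphocytes per well in RPMI 1640 with 10% fetal calf serum. Compound dilutions were added with Con A, E. coli LPS, or medium alone and incubated at 37 °C for 3-4 days. [3H]thymidine was then added, and cells were harvested 4 h later. Counts are geometric means of four replicate wells.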

Mus musculus [2] = species: Mus musculus; test: Geometric mean titer of mice receiving 50 ug compound along with vaccine was determined after 21 days
In short: (§2)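 ICR/Ha mice, groups of eight, were injected with an influenza hemagglutinin antigen vaccine plus adjuvant. Hemagglutination-inhibition antibody was assayed in sera taken 21 days post-injection. Titer is the reciprocal of the serum dilution, reported as the group geometric mean.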

Mus musculus [3] = species: Mus musculus; test: Mitogenic activity is evaluated in vitro against splenocyte culture from C58 mice; NA means no activity; in short: as §1
Mus musculus [4] = species: Mus musculus; test: Geometric mean titer of mice receiving 5 ug compound along with vaccine was determined after 21 days; in short: as §2

SMILES	Activity (Mus musculus [1])	Activity (Mus musculus [2])	Activity (Mus musculus [3])	Activity (Mus musculus [4])
CC(=O)N[C@H]1C(O)O[C@H](CO)[C@@H](O)[C@@H]1O[C@H](C)C(=O)N[C@@H](C)C(=O)N[C@H](CCC(=O)O)C(N)=O (stereo partly specified) [MURAMYL DIPEPTIDE]	Mitogenic	40		
CC(C)CCCC(C)C1CCC2C3CC=C4CC(OCCCCCCSC5OC(C)C(O)C(O)C5O)CCC4(C)C3CCC12C (stereo unspecified)			inactive	28.28
CC(C)CCCC(C)C1CCC2C3CC=C4CC(OCCC#CCCSC5OC(C)C(O)C(O)C5O)CCC4(C)C3CCC12C (stereo unspecified)		33.64	inactive	
CC(C)CCC[C@@H](C)[C@H]1CC[C@H]2[C@@H]3CC=C4C[C@@H](OCCCCCCS[C@@H]5O[C@@H](CO)[C@@H](O[C@@H]6O[C@@H](CO)[C@H](O)[C@H](O)[C@@H]6O)[C@H](O)[C@@H]5O)CC[C@]4(C)[C@H]3CC[C@]12C		40	inactive	
CCCCCCCC/C=C\CCCCCCCCSC1OC(C)C(O)C(O)C1O (stereo unspecified)				61.69
CC1OC(SCCCc2ccc(C(F)(F)C(F)(F)c3ccccc3)cc2)C(O)C(O)C1O (stereo unspecified)				33.64
CC1OC(SCCC23C[C@H]4C[C@@H](C2)C[C@@H](C3)C4)C(O)C(O)C1O (stereo partly specified)				47.57
